Assay results reported in ChEMBL document CHEMBL4251648, “Synthesis and bioevaluation and doking study of 1H-pyrrolo[2,3-b]pyridine derivatives bearing aromatic hydrazone moiety as c-Met inhibitors” (Eur J Med Chem, 2018).
Activity calls are given as the source filed them. No cut-off for these calls is given here.

Experiments:
PC-3 = experiment: Antiproliferative activity against human PC3 cells after 72 hrs by MTT assay; format: functional, cell-based; settings: for IC50: Homo sapiens, PC-3, 72 h, read-out: IC50
Outline: (§1)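 Cells grown in MEM with 10% FBS. About 4×10³ cells per well, pre-incubated 24 h at 37°C in 5% CO₂. Compound added at final concentrations, then 72 h. MTT added at 5 µg/mL final for 4 h at 37°C. Tested three times; IC50 taken as the average of […] determinations.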

[1] = target: T1, Receptor-type tyrosine-protein kinase FLT3 (Homo sapiens, UniProt P36888); experiment: Inhibition of FLT3 (unknown origin)
T1 sequence (P36888 whole entry): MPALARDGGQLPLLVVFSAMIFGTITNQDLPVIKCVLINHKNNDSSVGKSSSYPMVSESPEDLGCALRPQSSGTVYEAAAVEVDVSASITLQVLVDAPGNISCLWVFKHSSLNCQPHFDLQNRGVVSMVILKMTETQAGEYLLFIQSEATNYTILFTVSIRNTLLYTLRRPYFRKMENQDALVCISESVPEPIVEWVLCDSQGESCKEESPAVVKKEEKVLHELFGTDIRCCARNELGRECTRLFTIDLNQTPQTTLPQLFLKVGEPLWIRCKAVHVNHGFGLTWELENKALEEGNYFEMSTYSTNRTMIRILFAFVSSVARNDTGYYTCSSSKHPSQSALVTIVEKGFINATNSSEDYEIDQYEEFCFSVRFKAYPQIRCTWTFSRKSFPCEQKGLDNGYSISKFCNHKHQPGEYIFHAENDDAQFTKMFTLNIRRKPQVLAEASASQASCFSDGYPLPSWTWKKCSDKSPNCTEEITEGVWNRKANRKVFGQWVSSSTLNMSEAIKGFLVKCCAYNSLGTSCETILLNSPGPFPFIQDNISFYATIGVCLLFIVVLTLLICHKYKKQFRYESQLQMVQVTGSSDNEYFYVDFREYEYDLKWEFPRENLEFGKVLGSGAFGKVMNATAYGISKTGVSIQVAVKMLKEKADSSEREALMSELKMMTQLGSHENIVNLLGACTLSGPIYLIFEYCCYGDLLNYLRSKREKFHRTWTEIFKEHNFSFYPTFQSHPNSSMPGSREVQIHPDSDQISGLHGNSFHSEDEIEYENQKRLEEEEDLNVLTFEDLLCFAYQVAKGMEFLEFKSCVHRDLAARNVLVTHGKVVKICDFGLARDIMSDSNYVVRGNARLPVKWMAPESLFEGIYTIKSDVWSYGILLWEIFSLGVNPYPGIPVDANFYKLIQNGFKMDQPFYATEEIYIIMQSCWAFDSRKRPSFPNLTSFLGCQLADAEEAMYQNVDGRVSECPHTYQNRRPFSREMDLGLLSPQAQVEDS

MCF7 = experiment: Antiproliferative activity against human MCF7 cells after 72 hrs by MTT assay; format: functional, cell-based; settings: for IC50: Homo sapiens, MCF7, 72 h, read-out: IC50; outline: as §1
A549 [2] = experiment: Cell cycle arrest in human A549 cells assessed as accumulation at sub-G1 phase at 4 uM after 12 hrs by propidium iodide staining-based flow cytometry (reference value: 0.06%); format: functional
A549 [3] = experiment: Antiproliferative activity against human A549 cells at 0.08 to 8 ug/ml by MTT assay; format: functional, cell-based; settings: TDE = time-dependent effect
[4] = target: Hepatocyte growth factor receptor (Homo sapiens, UniProt P08581); experiment: Inhibition of c-Met (unknown origin) using FAM-labeled peptide substrate after 10 mins by mobility shift assay
Chain of Hepatocyte growth factor receptor (P08581 whole entry): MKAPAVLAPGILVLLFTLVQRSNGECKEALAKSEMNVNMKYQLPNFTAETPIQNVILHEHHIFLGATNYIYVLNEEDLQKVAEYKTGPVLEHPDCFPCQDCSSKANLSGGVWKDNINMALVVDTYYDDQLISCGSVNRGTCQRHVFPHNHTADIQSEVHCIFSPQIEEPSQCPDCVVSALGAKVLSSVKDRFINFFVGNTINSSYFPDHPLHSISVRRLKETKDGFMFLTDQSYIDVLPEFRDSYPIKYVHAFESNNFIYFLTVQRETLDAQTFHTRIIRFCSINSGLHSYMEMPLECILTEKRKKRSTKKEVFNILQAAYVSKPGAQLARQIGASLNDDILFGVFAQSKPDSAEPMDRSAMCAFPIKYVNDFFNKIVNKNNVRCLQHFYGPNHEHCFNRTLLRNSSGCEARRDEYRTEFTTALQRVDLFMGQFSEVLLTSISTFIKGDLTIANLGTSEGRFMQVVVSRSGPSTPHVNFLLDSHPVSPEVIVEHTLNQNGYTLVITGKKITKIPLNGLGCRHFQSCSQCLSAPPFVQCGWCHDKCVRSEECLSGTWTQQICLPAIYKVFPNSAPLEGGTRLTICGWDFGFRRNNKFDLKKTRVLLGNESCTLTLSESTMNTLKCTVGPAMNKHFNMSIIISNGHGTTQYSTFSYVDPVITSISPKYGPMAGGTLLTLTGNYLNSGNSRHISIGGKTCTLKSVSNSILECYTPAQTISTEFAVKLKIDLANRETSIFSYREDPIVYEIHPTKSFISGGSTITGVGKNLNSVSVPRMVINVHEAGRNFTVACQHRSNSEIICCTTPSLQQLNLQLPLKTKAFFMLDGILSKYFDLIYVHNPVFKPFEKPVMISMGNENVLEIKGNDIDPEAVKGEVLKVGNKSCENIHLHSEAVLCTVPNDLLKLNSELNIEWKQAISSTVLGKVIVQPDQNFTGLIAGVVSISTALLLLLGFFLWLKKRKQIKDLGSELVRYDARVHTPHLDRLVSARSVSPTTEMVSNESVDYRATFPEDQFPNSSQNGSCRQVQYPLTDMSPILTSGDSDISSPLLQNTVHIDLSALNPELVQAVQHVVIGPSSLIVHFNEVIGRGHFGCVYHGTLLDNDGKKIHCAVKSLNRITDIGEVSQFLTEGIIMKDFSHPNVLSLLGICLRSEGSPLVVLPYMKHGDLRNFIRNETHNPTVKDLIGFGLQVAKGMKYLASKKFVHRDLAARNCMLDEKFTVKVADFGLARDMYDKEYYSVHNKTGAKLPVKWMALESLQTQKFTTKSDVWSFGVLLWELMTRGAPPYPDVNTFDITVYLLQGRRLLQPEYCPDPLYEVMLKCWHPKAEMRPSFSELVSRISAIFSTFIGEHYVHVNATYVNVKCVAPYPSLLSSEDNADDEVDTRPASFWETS

A549 [5] = experiment: Cell cycle arrest in human A549 cells assessed as accumulation at G1 phase at 4 uM after 12 hrs by propidium iodide staining-based flow cytometry (reference value: 27.08%); format: functional
A549 [6] = experiment: Induction of apoptosis in human A549 cells assessed as change in cell morphology at 0.8 uM after 12 hrs by acridine orange staining-based fluorescence microscopic method; format: functional
Outline: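 A549 cells in MEM with 10% FBS, about 2×10⁴ per well, pre-incubated 24 h at 37°C in 5% CO₂. Given drug-free medium or 0.80 µM compound for 12 h. Stained with acridine orange in PBS at 10 µg/mL final for 10 min in the dark, washed three times with PBS, and nuclear morphology viewed by fluorescence microscopy.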

A549 [7] = experiment: Antiproliferative activity against human A549 cells after 72 hrs by MTT assay; format: functional, cell-based; settings: for IC50: Homo sapiens, A549, 72 h, read-out: IC50; outline: as §1
[8] = target: Epidermal growth factor receptor (Homo sapiens, UniProt P00533); experiment: Inhibition of EGFR (unknown origin)
Chain of Epidermal growth factor receptor (P00533 whole entry): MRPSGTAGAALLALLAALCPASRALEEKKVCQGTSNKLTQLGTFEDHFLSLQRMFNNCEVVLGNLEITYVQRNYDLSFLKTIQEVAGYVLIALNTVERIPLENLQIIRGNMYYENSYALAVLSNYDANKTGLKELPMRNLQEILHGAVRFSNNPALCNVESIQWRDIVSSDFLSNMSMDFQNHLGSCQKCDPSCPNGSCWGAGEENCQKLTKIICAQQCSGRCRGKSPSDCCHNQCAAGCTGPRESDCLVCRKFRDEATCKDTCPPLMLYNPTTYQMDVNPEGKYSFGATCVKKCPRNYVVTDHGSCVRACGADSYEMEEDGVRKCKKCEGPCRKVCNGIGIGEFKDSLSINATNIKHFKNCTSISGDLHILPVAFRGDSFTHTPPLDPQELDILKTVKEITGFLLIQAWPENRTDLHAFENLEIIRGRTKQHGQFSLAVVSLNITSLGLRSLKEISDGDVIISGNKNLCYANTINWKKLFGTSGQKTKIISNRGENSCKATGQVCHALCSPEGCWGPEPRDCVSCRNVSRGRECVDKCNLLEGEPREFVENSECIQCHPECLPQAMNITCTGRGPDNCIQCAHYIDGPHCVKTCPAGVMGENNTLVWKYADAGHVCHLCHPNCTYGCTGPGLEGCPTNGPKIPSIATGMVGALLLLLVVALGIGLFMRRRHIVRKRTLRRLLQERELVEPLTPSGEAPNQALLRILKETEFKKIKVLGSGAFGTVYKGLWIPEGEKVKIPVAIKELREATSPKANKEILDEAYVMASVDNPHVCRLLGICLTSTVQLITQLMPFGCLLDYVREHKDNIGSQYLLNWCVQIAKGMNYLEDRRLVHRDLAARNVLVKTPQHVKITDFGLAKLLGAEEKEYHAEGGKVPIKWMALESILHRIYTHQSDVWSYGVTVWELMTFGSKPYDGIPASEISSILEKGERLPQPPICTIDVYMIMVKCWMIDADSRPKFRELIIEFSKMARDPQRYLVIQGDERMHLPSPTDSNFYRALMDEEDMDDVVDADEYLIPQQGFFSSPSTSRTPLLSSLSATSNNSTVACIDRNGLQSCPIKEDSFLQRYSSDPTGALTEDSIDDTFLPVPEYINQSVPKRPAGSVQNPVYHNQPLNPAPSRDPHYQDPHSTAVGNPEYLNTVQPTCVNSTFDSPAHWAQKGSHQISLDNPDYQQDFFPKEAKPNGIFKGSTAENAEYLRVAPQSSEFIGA

A549 [9] = experiment: Cell cycle arrest in human A549 cells assessed as accumulation at S phase at 4 uM after 12 hrs by propidium iodide staining-based flow cytometry (reference value: 48.44%); format: functional
HepG2 = experiment: Antiproliferative activity against human HepG2 cells after 72 hrs by MTT assay; format: functional, cell-based; settings: for IC50: Homo sapiens, HepG2, 72 h, read-out: IC50
Outline: as §1, with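 “37°C. Formazan dissolved in DMSO and read at 492 nm against 630 nm reference.” for “37°C.”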

[10] = target: Vascular endothelial growth factor receptor 2 (Homo sapiens, UniProt P35968); experiment: Inhibition of VEGFR2 (unknown origin)
Chain of Vascular endothelial growth factor receptor 2 (P35968 whole entry): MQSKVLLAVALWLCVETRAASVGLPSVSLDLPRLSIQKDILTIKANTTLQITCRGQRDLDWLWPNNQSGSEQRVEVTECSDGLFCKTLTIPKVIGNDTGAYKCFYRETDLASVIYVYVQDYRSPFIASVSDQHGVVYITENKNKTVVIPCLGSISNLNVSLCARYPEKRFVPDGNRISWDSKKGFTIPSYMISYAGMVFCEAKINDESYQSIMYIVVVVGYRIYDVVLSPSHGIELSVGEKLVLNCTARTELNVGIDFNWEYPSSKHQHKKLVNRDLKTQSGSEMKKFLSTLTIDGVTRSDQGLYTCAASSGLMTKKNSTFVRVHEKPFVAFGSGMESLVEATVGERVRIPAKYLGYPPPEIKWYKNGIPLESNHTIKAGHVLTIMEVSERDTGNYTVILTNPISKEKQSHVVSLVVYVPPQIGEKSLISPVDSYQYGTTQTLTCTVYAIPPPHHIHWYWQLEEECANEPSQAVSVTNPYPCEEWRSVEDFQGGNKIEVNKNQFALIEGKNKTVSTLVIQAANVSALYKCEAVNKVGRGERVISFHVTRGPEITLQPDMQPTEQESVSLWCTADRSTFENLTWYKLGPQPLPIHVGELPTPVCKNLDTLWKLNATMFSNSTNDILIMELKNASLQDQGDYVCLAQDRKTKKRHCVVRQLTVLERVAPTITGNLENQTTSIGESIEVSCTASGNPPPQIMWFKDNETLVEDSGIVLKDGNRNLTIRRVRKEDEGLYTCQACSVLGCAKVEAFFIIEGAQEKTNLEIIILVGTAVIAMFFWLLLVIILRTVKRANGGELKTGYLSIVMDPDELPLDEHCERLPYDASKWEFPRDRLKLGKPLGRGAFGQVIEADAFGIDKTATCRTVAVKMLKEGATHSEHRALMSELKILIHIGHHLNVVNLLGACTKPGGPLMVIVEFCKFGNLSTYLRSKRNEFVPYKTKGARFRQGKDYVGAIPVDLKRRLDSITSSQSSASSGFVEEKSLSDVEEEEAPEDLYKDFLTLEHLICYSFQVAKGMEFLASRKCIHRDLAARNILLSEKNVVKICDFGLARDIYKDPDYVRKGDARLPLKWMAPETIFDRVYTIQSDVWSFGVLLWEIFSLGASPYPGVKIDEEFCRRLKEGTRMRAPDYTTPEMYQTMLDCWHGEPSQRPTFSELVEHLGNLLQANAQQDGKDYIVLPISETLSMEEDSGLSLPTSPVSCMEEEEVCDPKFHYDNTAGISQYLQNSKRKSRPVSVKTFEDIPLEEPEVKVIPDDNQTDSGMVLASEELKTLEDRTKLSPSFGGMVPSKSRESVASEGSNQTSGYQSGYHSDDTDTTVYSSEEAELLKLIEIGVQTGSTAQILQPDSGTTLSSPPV

A549 [11] = experiment: Cell cycle arrest in human A549 cells assessed as accumulation at G2/M phase at 4 uM after 12 hrs by propidium iodide staining-based flow cytometry (reference value: 23.62%); format: functional

IC50 (PC-3)	IC50 [1]	IC50 (MCF7)	IC50 [4]	IC50 (A549 [7])	IC50 [8]	IC50 (HepG2)	IC50 [10]	Compound	Activity (PC-3)	Activity (MCF7)	Activity (A549 [2])	Activity (A549 [3])	Activity (A549 [5])	Activity (A549 [6])	Activity (A549 [7])	Activity (A549 [9])	Activity (HepG2)	Activity (A549 [11])
920 nM	2600 nM	930 nM	506 nM	820 nM	> 100000 nM	1000 nM	8900 nM	O=C(N/N=C/c1ccc(Br)cc1)Nc1ccc(Oc2ccnc3[nH]ccc23)c(F)c1	Dose-dependent effect	Dose-dependent effect	0.01%	Tde	10.67%	Active	Dose-dependent effect	7.08%	Dose-dependent effect	79.86%
4290 nM	3800 nM	4530 nM	907 nM	1300 nM	45000 nM	1420 nM	14400 nM	O=C(N/N=C/c1cccn1CCCN1CCCC1)Nc1ccc(Oc2ccnc3[nH]ccc23)cc1	–	–	–	–	–	–	–	–	–	–
